# Reference: ChEMBL document CHEMBL4715736, “Identification of anticancer agents based on the thieno[2,3-b]pyridine and 1H-pyrazole molecular scaffolds” (2016)
# Assays:
# Type in all cases: functional
# Settings in all cases: read-out: Activity
# [1] = system: HOP-62; experiment: Growth inhibition of human HOP-62 cells assessed as cell growth at 10 uM incubated for 48 hrs by sulforhodamine B assay relative to control
# Summary of the method: (§1)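 Submitted to the NCI Developmental Therapeutics Program for the NCI60 human tumour cell line panel. First screen at a single 10 µM concentration. Read-out is growth relative to untreated control cells set at 100%.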
# [2] = system: COLO 205; experiment: Growth inhibition of human COLO 205 cells assessed as cell growth at 10 uM incubated for 48 hrs by sulforhodamine B assay relative to control
# Summary of the method: (§2)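 NCI Developmental Therapeutics Program NCI60 panel. Compounds that were active in the 10 µM one-dose screen went on to dose–response testing. Growth at each concentration is expressed relative to untreated control (100%). GI50 (concentration giving 50% of maximal inhibition of proliferation) and TGI (concentration giving total growth inhibition) were derived from the curves.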
# [3] = system: NCI-H460; experiment: Growth inhibition of human NCI-H460 cells assessed as cell growth at 10 uM incubated for 48 hrs by sulforhodamine B assay relative to control; summary of the method: as §1
# [4] = system: Hs-578T; experiment: Growth inhibition of human Hs-578T cells assessed as cell growth at 10 uM incubated for 48 hrs by sulforhodamine B assay relative to control; summary of the method: as §1
# [5] = system: SF-539; experiment: Growth inhibition of human SF-539 cells assessed as cell growth at 10 uM incubated for 48 hrs by sulforhodamine B assay relative to control
# Summary of the method: (§3)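 Run by the NCI Developmental Therapeutics Program as part of its 60-line human tumour panel. Each compound tested at a single 10 µM dose. Growth expressed as % relative to untreated control cells (100%).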
# [6] = system: UACC-257; experiment: Growth inhibition of human UACC-257 cells assessed as cell growth at 10 uM incubated for 48 hrs by sulforhodamine B assay relative to control; summary of the method: as §3
# [7] = system: HCT-116; experiment: Growth inhibition of human HCT-116 cells assessed as cell growth at 10 uM incubated for 48 hrs by sulforhodamine B assay relative to control; summary of the method: as §1
# [8] = system: A549; experiment: Growth inhibition of human A549/ATCC cells assessed as cell growth at 10 uM incubated for 48 hrs by sulforhodamine B assay relative to control; summary of the method: as §2
# [9] = system: HCT-15; experiment: Growth inhibition of human HCT-15 cells assessed as cell growth at 10 uM incubated for 48 hrs by sulforhodamine B assay relative to control; summary of the method: as §1
# [10] = system: SF-268; experiment: Growth inhibition of human SF-268 cells assessed as cell growth at 10 uM incubated for 48 hrs by sulforhodamine B assay relative to control; summary of the method: as §3
# [11] = system: K562; experiment: Growth inhibition of human K562 cells assessed as cell growth at 10 uM incubated for 48 hrs by sulforhodamine B assay relative to control; summary of the method: as §1
# [12] = system: Malme-3M; experiment: Growth inhibition of human Malme-3M cells assessed as cell growth at 10 uM incubated for 48 hrs by sulforhodamine B assay relative to control; summary of the method: as §1
# [13] = system: PC-3; experiment: Growth inhibition of human PC-3 cells assessed as cell growth at 10 uM incubated for 48 hrs by sulforhodamine B assay relative to control; summary of the method: as §3
# [14] = system: RXF 393; experiment: Growth inhibition of human RXF 393 cells assessed as cell growth at 10 uM incubated for 48 hrs by sulforhodamine B assay relative to control; summary of the method: as §3
# [15] = system: OVCAR-5; experiment: Growth inhibition of human OVCAR-5 cells assessed as cell growth at 10 uM incubated for 48 hrs by sulforhodamine B assay relative to control; summary of the method: as §3
# [16] = system: M14; experiment: Growth inhibition of human M14 cells assessed as cell growth at 10 uM incubated for 48 hrs by sulforhodamine B assay relative to control; summary of the method: as §1
# [17] = system: DU-145; experiment: Growth inhibition of human DU-145 cells assessed as cell growth at 10 uM incubated for 48 hrs by sulforhodamine B assay relative to control; summary of the method: as §2
# [18] = system: ACHN; experiment: Growth inhibition of human ACHN cells assessed as cell growth at 10 uM incubated for 48 hrs by sulforhodamine B assay relative to control
# Summary of the method: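 NCI Developmental Therapeutics Program NCI60 human tumour cell line panel, one-dose primary screen with every compound at 10 µM. Growth is expressed as % of untreated control cells (100%).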
# [19] = system: SW-620; experiment: Growth inhibition of human SW-620 cells assessed as cell growth at 10 uM incubated for 48 hrs by sulforhodamine B assay relative to control; summary of the method: as §3
# [20] = system: MDA-MB-231; experiment: Growth inhibition of human MDA-MB-231 cells assessed as cell growth at 10 uM incubated for 48 hrs by sulforhodamine B assay relative to control; summary of the method: as §1
# [21] = system: HL-60(TB); experiment: Growth inhibition of human HL-60(TB) cells assessed as cell growth at 10 uM incubated for 48 hrs by sulforhodamine B assay relative to control
# Summary of the method: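 Screened by the NCI Developmental Therapeutics Program on its panel of 60 human tumour cell lines. Compounds were first tested at a single 10 µM dose, and compounds active there went to dose-response curves. Growth is expressed relative to untreated control (100%). GI50 (50% of maximal proliferation inhibition) and TGI (total growth inhibition) were derived from the dose-response data.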
# [22] = system: UO-31; experiment: Growth inhibition of human UO-31 cells assessed as cell growth at 10 uM incubated for 48 hrs by sulforhodamine B assay relative to control; summary of the method: as §3
# [23] = system: MDA-MB-435; experiment: Growth inhibition of human MDA-MB-435 cells assessed as cell growth at 10 uM incubated for 48 hrs by sulforhodamine B assay relative to control; summary of the method: as §1
# [24] = system: 786-0; experiment: Growth inhibition of human 786-0 cells assessed as cell growth at 10 uM incubated for 48 hrs by sulforhodamine B assay relative to control; summary of the method: as §2
# [25] = system: IGROV-1; experiment: Growth inhibition of human IGROV-1 cells assessed as cell growth at 10 uM incubated for 48 hrs by sulforhodamine B assay relative to control; summary of the method: as §1
# [26] = system: MOLT-4; experiment: Growth inhibition of human MOLT-4 cells assessed as cell growth at 10 uM incubated for 48 hrs by sulforhodamine B assay relative to control; summary of the method: as §1
# [27] = system: SNB-19; experiment: Growth inhibition of human SNB-19 cells assessed as cell growth at 10 uM incubated for 48 hrs by sulforhodamine B assay relative to control; summary of the method: as §3
# [28] = system: SNB-75; experiment: Growth inhibition of human SNB-75 cells assessed as cell growth at 10 uM incubated for 48 hrs by sulforhodamine B assay relative to control; summary of the method: as §3
# [29] = system: OVCAR-4; experiment: Growth inhibition of human OVCAR-4 cells assessed as cell growth at 10 uM incubated for 48 hrs by sulforhodamine B assay relative to control; summary of the method: as §3
# [30] = system: SK-MEL-5; experiment: Growth inhibition of human SK-MEL-5 cells assessed as cell growth at 10 uM incubated for 48 hrs by sulforhodamine B assay relative to control; summary of the method: as §3
# [31] = system: NCI-H226; experiment: Growth inhibition of human NCI-H226 cells assessed as cell growth at 10 uM incubated for 48 hrs by sulforhodamine B assay relative to control; summary of the method: as §1
# [32] = system: SF-295; experiment: Growth inhibition of human SF-295 cells assessed as cell growth at 10 uM incubated for 48 hrs by sulforhodamine B assay relative to control; summary of the method: as §3
# [33] = system: OVCAR-3; experiment: Growth inhibition of human OVCAR-3 cells assessed as cell growth at 10 uM incubated for 48 hrs by sulforhodamine B assay relative to control; summary of the method: as §3
SMILES,growth at 10 µM [1],growth at 10 µM [2],growth at 10 µM [3],growth at 10 µM [4],growth at 10 µM [5],growth at 10 µM [6],growth at 10 µM [7],growth at 10 µM [8],growth at 10 µM [9],growth at 10 µM [10],growth at 10 µM [11],growth at 10 µM [13],growth at 10 µM [14],growth at 10 µM [15],growth at 10 µM [16],growth at 10 µM [17],growth at 10 µM [18],growth at 10 µM [19],growth at 10 µM [20],growth at 10 µM [21],other results
O=S(=O)(c1ccc(Br)cc1)n1ccc(-c2ccc(OCCCF)cc2)n1,118%,102%,90.1%,115%,90.2%,77.9%,78.7%,75.7%,86.4%,98.5%,55.6%,79.5%,92.7%,103%,97.1%,102%,94.1%,107%,101%,95.7%,growth at 10 µM [12]: 89%; growth at 10 µM [22]: 69.1%; growth at 10 µM [23]: 98.2%; growth at 10 µM [24]: 85.3%; growth at 10 µM [25]: 89%; growth at 10 µM [26]: 75.8%; growth at 10 µM [27]: 95.5%; growth at 10 µM [28]: 84.5%; growth at 10 µM [29]: 71.1%; growth at 10 µM [30]: 75.4%; growth at 10 µM [31]: 80.6%
CC(=O)c1cccc(NC(=O)c2sc3nc4c(cc3c2N)C(=O)CCC4)c1,97.9%,100%,108%,106%,101%,99.3%,108%,92.8%,93.7%,110%,79.8%,96.3%,104%,106%,100%,108%,103%,98.4%,100%,102%,growth at 10 µM [32]: 90.8%; growth at 10 µM [33]: 120%; growth at 10 µM [22]: 99.7%; growth at 10 µM [23]: 66.8%; growth at 10 µM [24]: 97%; growth at 10 µM [25]: 96.2%; growth at 10 µM [26]: 107%; growth at 10 µM [27]: 99.5%; growth at 10 µM [28]: 94.2%; growth at 10 µM [29]: 88.1%; growth at 10 µM [30]: 96%; growth at 10 µM [31]: 102%
CC(C)N1CCc2nc3sc(C(=O)Nc4ccccc4)c(N)c3cc2C1,94.1%,102%,99.6%,100%,93%,95.1%,102%,89.8%,101%,113%,97.8%,81.9%,102%,90.2%,108%,110%,100%,96.4%,95.2%,98.4%,growth at 10 µM [32]: 105%; growth at 10 µM [33]: 108%; growth at 10 µM [22]: 87.8%; growth at 10 µM [23]: 94%; growth at 10 µM [24]: 108%; growth at 10 µM [25]: 100%; growth at 10 µM [26]: 106%; growth at 10 µM [27]: 105%; growth at 10 µM [28]: 69.1%; growth at 10 µM [29]: 105%; growth at 10 µM [30]: 95%; growth at 10 µM [31]: 94.8%
Cc1cccc(NC(=O)c2sc3nc4c(cc3c2N)CN(Cc2ccccc2)CC4)c1,110%,104%,98.6%,94.6%,79.9%,89.8%,92.6%,84.2%,97.5%,103%,109%,98%,103%,104%,106%,89.3%,102%,96.8%,113%,108%,growth at 10 µM [32]: 110%; growth at 10 µM [33]: 116%; growth at 10 µM [22]: 98.4%; growth at 10 µM [23]: 94.5%; growth at 10 µM [24]: 91.5%; growth at 10 µM [25]: 102%; growth at 10 µM [26]: 103%; growth at 10 µM [27]: 110%; growth at 10 µM [28]: 101%; growth at 10 µM [29]: 105%; growth at 10 µM [30]: 103%; growth at 10 µM [31]: 100%
CC(=O)c1ccc2c(N)c(C(=O)Nc3ccccc3)sc2n1,102%,105%,101%,106%,97%,102%,108%,89%,96.7%,112%,95%,97.4%,100%,113%,109%,107%,102%,99.4%,112%,108%,growth at 10 µM [32]: 108%; growth at 10 µM [33]: 119%; growth at 10 µM [22]: 103%; growth at 10 µM [23]: 106%; growth at 10 µM [24]: 97.9%; growth at 10 µM [25]: 113%; growth at 10 µM [26]: 107%; growth at 10 µM [27]: 105%; growth at 10 µM [28]: 99.5%; growth at 10 µM [29]: 84.2%; growth at 10 µM [30]: 98.5%; growth at 10 µM [31]: 93.4%
Nc1c(C(=O)N(c2ccccc2)c2ccccc2)sc2nc3c(cc12)C(=O)CCC3,99.3%,109%,99.9%,92.3%,81.7%,106%,94.2%,90.2%,89.5%,99.8%,113%,103%,111%,130%,94.2%,68.6%,110%,89.3%,85.9%,105%,growth at 10 µM [32]: 107%; growth at 10 µM [33]: 107%; growth at 10 µM [22]: 87%; growth at 10 µM [23]: 110%; growth at 10 µM [24]: 104%; growth at 10 µM [25]: 103%; growth at 10 µM [26]: 102%; growth at 10 µM [27]: 104%; growth at 10 µM [28]: 108%; growth at 10 µM [30]: 102%; growth at 10 µM [31]: 104%
